Blank lines part the entries; values can stand above or below the molecule they belong to. The source made the active and inactive calls. The calls are words filed in the database; no cut-off is given here.
What was measured:
H4IIE [1] = test: Activation of AMPK in rat H4IIE cells assessed as increase of AMP/ATP ratio level after 1 hr by spectrophotometric analysis; type: cell-based
Procedure, shortened: (§1)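 Serum-starved H4IIE hepatoma cells, differentiated C2C12 myotubes and differentiated 3T3-L1 adipocytes were exposed 1, 2 and 2 h respectively. Cells were lysed in Tris/SDS/glycerol, nuclease-digested, perchloric acid-extracted and neutralized. ATP, ADP and AMP were separated by C18 HPLC in phosphate buffer at pH 6.2, 40 °C, with detection at […]. AMP/ATP and ADP/ATP ratios were calculated from these levels; mean ± SE, n = 3.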

[2] = biological target: 5'-AMP-activated protein kinase catalytic subunit alpha-1 (Rattus norvegicus) (UniProt P54645); test: Activation of AMPKalpha in rat H4IIE cells assessed as ACC phosphorylation at Ser79 after 1 hr by Western blot analysis; type: cell-based
Procedure, shortened: (§2)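 H4IIE cells grown in 1 g/L glucose DMEM, serum-starved overnight, then treated 1 h; 2 mM AICAR served as reference. Lysates (50−100 μg protein) were run on 7.5% SDS-PAGE and immunoblotted for p-AMPKα (Thr172), p-ACC (Ser79), total AMPKα and total ACC.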

H4IIE [3] = test: Activation of AMPK in rat H4IIE cells assessed as increase of ADP level by spectrophotometric analysis; type: cell-based; procedure, shortened: as §1
[4] = biological target: 5'-AMP-activated protein kinase catalytic subunit alpha-1 (Rattus norvegicus) (UniProt P54645); test: Increase of AMPKalpha phosphorylation at Thr172 in rat H4IIE cells at 0.3 uM after […] by Western blot analysis; type: cell-based
[5] = biological target: AMP-activated protein kinase, AMPK (Homo sapiens) (UniProt P54646+O43741+P54619+Q9UGJ0+Q9Y478+Q13131+Q9UGI9); test: Activation of AMPK in LKB1-deficient human HeLa cells at 10 to 100 uM after 1 hr by Western blot analysis; type: cell-based
3T3-L1 [6] = test: Activation of AMPK in mouse 3T3L1 cells assessed as increase of ADP level by spectrophotometric analysis; type: cell-based; procedure, shortened: as §1
Mus musculus [7] = test: Activation of AMPK in C57BL/6J mouse skeletal muscle assessed as increase of PGC-1alpha transcription at 100 to 200 mg/kg, po after 2 hrs by RT-qPCR analysis; settings: Muscle tissue
C2C12 [8] = test: Activation of AMPK in mouse C2C12 cells assessed as decrease of ATP level by spectrophotometric analysis; type: cell-based; procedure, shortened: as §1
Mus musculus [9] = test: Activation of AMPK in C57BL/6J mouse liver assessed as phosphorylated ACC level at 200 mg/kg, po after 2 hrs by Western blot analysis; type: functional, organism-based; parameters: dose 200 mg/kg
Procedure, shortened: (§3)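 Male C57BL/6J mice (10 weeks), fasted 4 h, given a single oral dose of 200 mg/kg in 0.5% carboxymethyl cellulose with 0.5% polyoxyethylene sorbitan. Dissected under chloral hydrate anesthesia (500 mg/kg ip) 2 h later. Liver, epididymal white adipose and quadriceps were homogenized in RIPA buffer and immunoblotted for p-AMPKα (Thr172) and p-ACC (Ser79). Signals normalized to α-tubulin; mean ± SE, 5 mice; Student's t test against vehicle.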

H4IIE [10] = test: Increase of AMPK phosphorylation at Thr172 in rat H4IIE cells at 5 to 10 uM after 1 hr by ELISA; type: cell-based
Procedure, shortened: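 Confluent H4IIE cells in 96-well plates were starved overnight in serum-free DMEM (1 g/L glucose), then treated 1 h at 37 °C. Cells were fixed in 4% formaldehyde and endogenous peroxidase quenched with H2O2. Plates were blocked with 10% FBS and probed overnight at 4 °C with anti-p-AMPKα (Thr172), then with HRP secondary and TMB read-out. Mean ± SE, n = 4; Dunnett's test against basal.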

Rattus norvegicus [11] = organism: Rattus norvegicus; test: Inhibition of rat liver mitochondrial respiratory chain complex 1 assessed as reduction of oxygen consumption at stage 4 at 10 uM in presence of glutamate and ADP
Procedure, shortened: (§4)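 Liver mitochondria from Wistar rats were isolated by differential centrifugation in sucrose/Tris-MOPS/EGTA at pH 7.4, with respiratory control ratio 5−7. O2 uptake was measured with a Clark electrode, State 3/4 induced by 100 μM ADP. Complex I substrate was 5 mM glutamate plus 2.5 mM malate; complex II substrate was 5 mM succinate plus 2 μM rotenone. Dose−response run; mean ± SE, n = 3.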

Mus musculus [12] = test: Activation of AMPK in C57BL/6J mouse white adipose tissue at 200 mg/kg, po after 2 hrs by Western blot analysis; type: functional, organism-based; parameters: dose 200 mg/kg; procedure, shortened: as §3
C2C12 [13] = test: Activation of AMPK in mouse C2C12 cells assessed as increase of ADP level by spectrophotometric analysis; type: cell-based; procedure, shortened: as §1
Mus musculus [14] = test: Activation of AMPK in C57BL/6J mouse white adipose tissue assessed as phosphorylated ACC level at 200 mg/kg, po after 2 hrs by Western blot analysis; type: functional, organism-based; parameters: dose 200 mg/kg; procedure, shortened: as §3
C2C12 [15] = test: Activation of AMPK in mouse C2C12 cells assessed as increase of AMP/ATP ratio level after 2 hrs by spectrophotometric analysis; type: cell-based; procedure, shortened: as §1
H4IIE [16] = test: Activation of AMPK in rat H4IIE cells assessed as increase of AMP level by spectrophotometric analysis; type: cell-based; procedure, shortened: as §1
[17] = biological target: 5'-AMP-activated protein kinase catalytic subunit alpha-1 (Mus musculus) (UniProt Q5EG47); test: Increase of AMPKalpha phosphorylation at Thr172 in mouse 3T3L1 cells at 10 uM after 2 hrs by Western blot analysis; type: cell-based; settings: 3T3-L1
Procedure, shortened: (§5)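 Cells were starved, then treated 2 h with 2 mM AICAR as reference. C2C12 cells were myotubes differentiated 4 days in 2% horse serum. 3T3-L1 cells were adipocytes differentiated with insulin, dexamethasone and IBMX and used at days 10−14. Lysates were immunoblotted on 7.5% SDS-PAGE for p-AMPKα (Thr172), p-ACC (Ser79), total AMPKα and total ACC.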

H4IIE [18] = test: Activation of AMPK in rat H4IIE cells assessed as decrease of ATP level by spectrophotometric analysis; type: cell-based; procedure, shortened: as §1
Rattus norvegicus [19] = organism: Rattus norvegicus; test: Inhibition of rat liver mitochondrial respiratory chain complex 1 assessed as reduction of oxygen consumption at stage 4 in presence of glutamate and malate; procedure, shortened: as §4
Mus musculus [20] = test: Activation of AMPK in C57BL/6J mouse liver at 200 mg/kg, po after 2 hrs by Western blot analysis; type: functional, organism-based; parameters: dose 200 mg/kg; procedure, shortened: as §3
Rattus norvegicus [21] = organism: Rattus norvegicus; test: Inhibition of rat liver mitochondrial respiratory chain complex 2 assessed as reduction of oxygen consumption at stage 4 in presence of succinate and rotenone; procedure, shortened: as §4
[22] = biological target: 5'-AMP-activated protein kinase catalytic subunit alpha-1 (Mus musculus) (UniProt Q5EG47); test: Increase of AMPKalpha phosphorylation at Thr172 in mouse C2C12 cells at 5 uM after 2 hrs by Western blot analysis; type: cell-based; procedure, shortened: as §5
C2C12 [23] = test: Activation of AMPK in mouse C2C12 cells assessed as increase of ADP/ATP ratio level after 2 hrs by spectrophotometric analysis; type: cell-based; procedure, shortened: as §1
Mus musculus [24] = test: Activation of AMPK in glucose loaded C57BL/6J mouse assessed as decrease of AUC of blood glucose level at 500 mg/kg, po after 1 hr by oral glucose tolerance test; type: functional, organism-based; parameters: dose 500 mg/kg
3T3-L1 [25] = test: Activation of AMPK in mouse 3T3L1 cells assessed as decrease of ATP level by spectrophotometric analysis; type: cell-based; procedure, shortened: as §1
H4IIE [26] = test: Activation of AMPK in rat H4IIE cells assessed as increase of ADP/ATP ratio level after 1 hr by spectrophotometric analysis; type: cell-based; procedure, shortened: as §1
Mus musculus [27] = test: Activation of AMPK in glucose loaded C57BL/6J mouse assessed as decrease of AUC of blood glucose level at 100 to 200 mg/kg, po after 1 hr by oral glucose tolerance test; type: functional, organism-based
Procedure, shortened: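 Male C57BL/6J mice, fasted 15 h, dosed orally at 100 or 200 mg/kg. Glucose (1 M solution, 1 g/kg) given orally 60 min later. Tail-vein blood glucose read at 0, 15, 30, 45, 60, 90 and 120 min, and AUC calculated from the curve. Mean ± SE, 5 mice; one-way ANOVA with Dunnett's test against vehicle.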

C2C12 [28] = test: Activation of AMPK in mouse C2C12 cells assessed as increase of AMP level by spectrophotometric analysis; type: cell-based; procedure, shortened: as §1
3T3-L1 [29] = test: Activation of AMPK in mouse 3T3L1 cells assessed as increase of AMP level by spectrophotometric analysis; type: cell-based; procedure, shortened: as §1
3T3-L1 [30] = test: Activation of AMPK in mouse 3T3L1 cells assessed as increase of AMP/ATP ratio level after 2 hrs by spectrophotometric analysis; type: cell-based; procedure, shortened: as §1
3T3-L1 [31] = test: Activation of AMPK in mouse 3T3L1 cells assessed as increase of ADP/ATP ratio level after 2 hrs by spectrophotometric analysis; type: cell-based; procedure, shortened: as §1
Mus musculus [32] = test: Activation of AMPK in C57BL/6J mouse skeletal muscle at 200 mg/kg, po after 2 hrs by Western blot analysis; type: functional, organism-based; parameters: dose 200 mg/kg; settings: Muscle tissue; procedure, shortened: as §3
[33] = biological target: 5'-AMP-activated protein kinase catalytic subunit alpha-1 (Rattus norvegicus) (UniProt P54645); test: Increase of AMPKalpha phosphorylation at Thr172 in rat H4IIE cells after 1 hr by Western blot analysis; type: cell-based; procedure, shortened: as §2
Mus musculus [34] = test: Activation of AMPK in C57BL/6J mouse skeletal muscle assessed as increase of PGC-1alpha transcription at 500 mg/kg, sc after 2 hrs by RT-qPCR analysis; settings: Muscle tissue

5'-AMP-activated protein kinase catalytic subunit alpha-1 (Rattus norvegicus), sequence (P54645 whole entry): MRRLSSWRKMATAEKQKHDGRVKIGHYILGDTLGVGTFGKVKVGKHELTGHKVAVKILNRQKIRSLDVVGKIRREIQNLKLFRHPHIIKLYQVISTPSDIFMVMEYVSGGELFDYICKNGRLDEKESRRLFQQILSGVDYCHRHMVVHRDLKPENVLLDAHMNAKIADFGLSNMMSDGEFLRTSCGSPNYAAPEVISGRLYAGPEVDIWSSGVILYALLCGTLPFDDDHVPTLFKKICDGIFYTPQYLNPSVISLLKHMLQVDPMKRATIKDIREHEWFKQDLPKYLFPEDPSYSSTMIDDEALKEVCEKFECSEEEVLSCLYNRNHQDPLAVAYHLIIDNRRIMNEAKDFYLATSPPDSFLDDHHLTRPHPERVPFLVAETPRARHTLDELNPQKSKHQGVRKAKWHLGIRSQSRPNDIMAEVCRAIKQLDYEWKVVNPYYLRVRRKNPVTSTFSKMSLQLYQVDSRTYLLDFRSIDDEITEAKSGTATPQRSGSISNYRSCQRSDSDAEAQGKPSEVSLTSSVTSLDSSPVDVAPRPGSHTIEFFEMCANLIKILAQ
5'-AMP-activated protein kinase catalytic subunit alpha-1 (Mus musculus), sequence (Q5EG47 whole entry): as the sequence (P54645 whole entry) above, with T269A, E518D counted along it

Activity [2]: Dose-dependent effect
Activity [4]: Active
Activity [5]: Active
Activity [17]: Active
inhibition (Rattus norvegicus [21]): inactive
Activity [22]: Active
Activity [33]: Dose-dependent effect
SMILES: C=C(C)[C@@H]1C[C@@]2(C)C(=CC1=O)CC[C@@H](OC(=O)/C(C)=C\C)[C@@H]2C
Activity (H4IIE [1]): Dose-dependent effect
Activity (H4IIE [3]): Dose-dependent effect
Activity (3T3-L1 [6]): Dose-dependent effect
Activity (Mus musculus [7]): Active
Activity (C2C12 [8]): Dose-dependent effect
Activity (Mus musculus [9]): Active
Activity (H4IIE [10]): Active
inhibition (Rattus norvegicus [11]): Active
Activity (Mus musculus [12]): Active
Activity (C2C12 [13]): Dose-dependent effect
Activity (Mus musculus [14]): Active
Activity (C2C12 [15]): Dose-dependent effect
Activity (H4IIE [16]): Dose-dependent effect
Activity (H4IIE [18]): Dose-dependent effect
inhibition (Rattus norvegicus [19]): Dose-dependent effect
Activity (Mus musculus [20]): Active
Activity (C2C12 [23]): Dose-dependent effect
Activity (Mus musculus [24]): Active
Activity (3T3-L1 [25]): Dose-dependent effect
Activity (H4IIE [26]): Dose-dependent effect
Activity (Mus musculus [27]): Active
Activity (C2C12 [28]): Dose-dependent effect
Activity (3T3-L1 [29]): Dose-dependent effect
Activity (3T3-L1 [30]): Dose-dependent effect
Activity (3T3-L1 [31]): Dose-dependent effect
Activity (Mus musculus [32]): Active

SMILES: C/C=C(/C)C(=O)O[C@@H]1CCC2=CC(=O)C(=C(C)C)C[C@]2(C)[C@H]1C
Activity (H4IIE [10]): Active

SMILES: NC(=O)c1ncn([C@@H]2O[C@H](CO)[C@@H](O)[C@H]2O)c1N
Activity (Mus musculus [34]): Active

— ChEMBL document CHEMBL3286138, “Petasin activates AMP-activated protein kinase and modulates glucose metabolism” (J Nat Prod, 2014)
